Measurements published in ChEMBL document CHEMBL3244382, “Structural requirements for antileukemic activity among the naturally occurring and semisynthetic maytansinoids” (J Med Chem, 1978).
Converted amounts (≈) assume the structure as drawn. The source made the active and inactive calls.

Assays:
P388 [1] = test: Antitumor activity against mouse P388 cells allografted in PS mouse assessed as median survival time at 3.1 ug/kg relative to control; assay type: functional
In short: (§1)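 P388 leukemia (PS) in mice, six mice started per dose group. Read-out is T/C: median survival time of the treated group divided by that of the untreated control group, expressed as a percent. The NIH protocol counts a compound as active when T/C > 125%.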

P388 [2] = test: Antitumor activity against mouse P388 cells allografted in PS mouse assessed as median survival time at 25 ug/kg relative to control; assay type: functional; in short: as §1
Mus musculus [3] = test: Toxicity in PS mouse allografted with mouse P388 cells assessed as change in body weight at 6.2 ug/kg relative to control; assay type: organism-based; conditions: in vivo, 0.0062 mg/kg
In short: (§2)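 P388 (PS) leukemia in mice, 6 mice per dose group. Weight change is the difference in grams between treated and control animals. Survivors are recorded on toxicity day, normally 4 days after the first injection.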

Mus musculus [4] = test: Toxicity in PS mouse allografted with mouse P388 cells assessed as survival at 0.8 ug/kg after 4 days; assay type: organism-based; conditions: in vivo, 0.0008 mg/kg, 96 h
In short: (§3)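 PS (P388) leukemic mice, six started per dose group. Toxicity scored as survivors on the toxicity day over the number of mice started. The toxicity day is normally 4 days after the first injection.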

Tubulin (Homo sapiens) = Tubulin (Homo sapiens) (UniProt P68371+Q9H4B7+P0DPH7+P68366+Q13509+Q71U36+P04350+Q3ZCM7+P07437+P68363+Q9BQE3+Q6PEY2+Q13885+Q9BVA1+Q9BUF5); test: Inhibition of brain tubulin polymerization (unknown origin) at 37 degC by spectrophotometry
Mus musculus [5] = test: Toxicity in PS mouse allografted with mouse P388 cells assessed as change in body weight at 0.8 ug/kg relative to control; assay type: organism-based; conditions: in vivo, 0.0008 mg/kg
In short: (§4)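 PS (P388 leukemia) mice, six per dose group. Toxicity read as the difference in grams between the weights of treated and control animals.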

P388 [6] = test: Antitumor activity against mouse P388 cells allografted in PS mouse assessed as median survival time at 6.2 ug/kg relative to control; assay type: functional; in short: as §1
Mus musculus [7] = test: Toxicity in PS mouse allografted with mouse P388 cells assessed as change in body weight at 3.1 ug/kg relative to control; assay type: organism-based; conditions: in vivo, 0.0031 mg/kg; in short: as §2
Mus musculus [8] = test: Toxicity in PS mouse allografted with mouse P388 cells assessed as change in body weight at 1.6 ug/kg relative to control; assay type: organism-based; conditions: in vivo, 0.0016 mg/kg; in short: as §2
Mus musculus [9] = test: Toxicity in PS mouse allografted with mouse P388 cells assessed as change in body weight at 25 ug/kg relative to control; assay type: organism-based; conditions: in vivo, 0.025 mg/kg; in short: as §2
P388 [10] = test: Antitumor activity against mouse P388 cells allografted in PS mouse assessed as median survival time at 0.4 ug/kg relative to control; assay type: functional; in short: as §1
P388 [11] = test: Antitumor activity against mouse P388 cells allografted in PS mouse assessed as median survival time at 1.6 ug/kg relative to control; assay type: functional; in short: as §1
Mus musculus [12] = test: Toxicity in PS mouse allografted with mouse P388 cells assessed as survival at 12.5 ug/kg after 4 days; assay type: organism-based; conditions: in vivo, 0.0125 mg/kg, 96 h; in short: as §3
Mus musculus [13] = test: Toxicity in PS mouse allografted with mouse P388 cells assessed as survival at 50 ug/kg after 4 days; assay type: organism-based; conditions: in vivo, 0.05 mg/kg, 96 h; in short: as §3
P388 [14] = test: Antitumor activity against mouse P388 cells allografted in PS mouse assessed as median survival time at 12.5 ug/kg relative to control; assay type: functional; in short: as §1
Mus musculus [15] = test: Toxicity in PS mouse allografted with mouse P388 cells assessed as change in body weight at 50 ug/kg relative to control; assay type: organism-based; conditions: in vivo, 0.05 mg/kg; in short: as §2
P388 [16] = test: Antitumor activity against mouse P388 cells allografted in PS mouse assessed as median survival time at 50 ug/kg relative to control; assay type: functional; in short: as §1
Mus musculus [17] = test: Toxicity in PS mouse allografted with mouse P388 cells assessed as survival at 3.1 ug/kg after 4 days; assay type: organism-based; conditions: in vivo, 0.0031 mg/kg, 96 h; in short: as §3
Mus musculus [18] = test: Toxicity in PS mouse allografted with mouse P388 cells assessed as survival at 100 ug/kg after 4 days; assay type: organism-based; conditions: in vivo, 0.1 mg/kg, 96 h; in short: as §3
P388 [19] = test: Antitumor activity against mouse P388 cells allografted in PS mouse assessed as median survival time at 0.8 ug/kg relative to control; assay type: functional; in short: as §1
Mus musculus [20] = test: Toxicity in PS mouse allografted with mouse P388 cells assessed as survival at 0.4 ug/kg after 4 days; assay type: organism-based; conditions: in vivo, 0.0004 mg/kg, 96 h; in short: as §3
Mus musculus [21] = test: Toxicity in PS mouse allografted with mouse P388 cells assessed as survival at 25 ug/kg after 4 days; assay type: organism-based; conditions: in vivo, 0.025 mg/kg, 96 h; in short: as §3
Paracentrotus lividus = test: Antimitotic activity against sea urchin eggs assessed as drug level causing inhibition of mitosis; assay type: functional; conditions: Egg
Mus musculus [22] = test: Toxicity in PS mouse allografted with mouse P388 cells assessed as change in body weight at 12.5 ug/kg relative to control; assay type: organism-based; conditions: in vivo, 0.0125 mg/kg; in short: as §2
P388 [23] = test: Antitumor activity against mouse P388 cells allografted in PS mouse assessed as median survival time at 100 ug/kg relative to control; assay type: functional; in short: as §1
Mus musculus [24] = test: Toxicity in PS mouse allografted with mouse P388 cells assessed as change in body weight at 0.4 ug/kg relative to control; assay type: organism-based; conditions: in vivo, 0.0004 mg/kg; in short: as §4
Mus musculus [25] = test: Toxicity in PS mouse allografted with mouse P388 cells assessed as survival at 6.2 ug/kg after 4 days; assay type: organism-based; conditions: in vivo, 0.0062 mg/kg, 96 h; in short: as §3
Mus musculus [26] = test: Toxicity in PS mouse allografted with mouse P388 cells assessed as survival at 1.6 ug/kg after 4 days; assay type: organism-based; conditions: in vivo, 0.0016 mg/kg, 96 h; in short: as §3
Mus musculus [27] = test: Toxicity in PS mouse allografted with mouse P388 cells assessed as change in body weight at 100 ug/kg relative to control; assay type: organism-based; conditions: in vivo, 0.1 mg/kg; in short: as §2
KB = test: Cytotoxicity against human KB cells; assay type: functional; conditions: read-out: ED50 (the source's name)
Mus musculus [28] = test: Toxicity in PS mouse allografted with mouse P388 cells assessed as change in body weight at 200 ug/kg relative to control; assay type: organism-based; conditions: in vivo, 0.2 mg/kg; in short: as §2
P388 [29] = test: Antitumor activity against mouse P388 cells allografted in PS mouse assessed as median survival time at 200 ug/kg relative to control; assay type: functional; in short: as §1
Mus musculus [30] = test: Toxicity in PS mouse allografted with mouse P388 cells assessed as survival at 200 ug/kg after 4 days; assay type: organism-based; conditions: in vivo, 0.2 mg/kg, 96 h; in short: as §3
Mus musculus [31] = test: Toxicity in PS mouse allografted with mouse P388 cells assessed as change in body weight at 400 ug/kg relative to control; assay type: organism-based; conditions: in vivo, 0.4 mg/kg; in short: as §2
P388 [32] = test: Antitumor activity against mouse P388 cells allografted in PS mouse assessed as median survival time at 400 ug/kg relative to control; assay type: functional; in short: as §1
Mus musculus [33] = test: Toxicity in PS mouse allografted with mouse P388 cells assessed as survival at 400 ug/kg after 4 days; assay type: organism-based; conditions: in vivo, 0.4 mg/kg, 96 h; in short: as §3

| SMILES | T/C (P388 [1]) [%] | T/C (P388 [2]) [%] | Activity (Mus musculus [3]) [g] | Activity (Mus musculus [4]) | inhibition (Tubulin (Homo sapiens)) | Activity (Mus musculus [5]) [g] | T/C (P388 [6]) [%] | Activity (Mus musculus [7]) [g] | Activity (Mus musculus [8]) [g] | Activity (Mus musculus [9]) [g] | T/C (P388 [11]) [%] | Activity (Mus musculus [12]) | Activity (Mus musculus [13]) | T/C (P388 [14]) [%] | Activity (Mus musculus [15]) [g] | T/C (P388 [16]) [%] | Activity (Mus musculus [18]) | T/C (P388 [23]) [%] | Activity (Mus musculus [27]) [g] | EC50 (KB) [ng/mL] | also measured |
| --- | --- | --- | --- | --- | --- | --- | --- | --- | --- | --- | --- | --- | --- | --- | --- | --- | --- | --- | --- | --- | --- |
| COc1cc2cc(c1Cl)N(C)C(=O)C[C@H](OC(=O)[C@H](C)N(C)C(C)=O)[C@]1(C)O[C@H]1[C@H](C)[C@@H]1C[C@@](O)(NC(=O)O1)[C@H](OC)/C=C/C=C(\C)C2 [MAYTANSINE] | 165 | 220 | 1.3 | Non-toxic | Active | 1.4 | 195 | -0.1 | 1.6 | 0.6 | 155 | Non-toxic | Non-toxic | 190 | 0.3 | 125 | Non-toxic | <80 | -0.4 | 0.0061 (≈ 0.00881 nM) | T/C (P388 [10]): 125%; Activity (Mus musculus [17]): Non-toxic; T/C (P388 [19]): 145%; Activity (Mus musculus [20]): Non-toxic; Activity (Mus musculus [21]): Non-toxic; Activity (Paracentrotus lividus): 1 ×10⁻⁷ mol/L; Activity (Mus musculus [22]): 1.6 g; Activity (Mus musculus [24]): 1.7 g; Activity (Mus musculus [25]): Non-toxic; Activity (Mus musculus [26]): Non-toxic |
| C/C=C/C(=O)O[C@H]1CC(=O)N(C)c2cc(cc(OC)c2Cl)C/C(C)=C/C=C/[C@@H](OC)[C@@]2(O)C[C@H](OC(=O)N2)[C@@H](C)[C@@H]2O[C@@]12C | 150 | 173 | -3 | Non-toxic | – | -4.5 | 160 | -1.7 | -4.5 | -3.6 | 150 | Non-toxic | Non-toxic | 170 | -3.5 | 210 | Non-toxic | 210 | -3.6 | 0.23 (≈ 0.363 nM) | Activity (Mus musculus [28]): -1.8 g; T/C (P388 [29]): 210%; Activity (Mus musculus [30]): Non-toxic; Activity (Mus musculus [17]): Non-toxic; T/C (P388 [19]): 150%; Activity (Mus musculus [21]): Non-toxic; Activity (Mus musculus [22]): -2.5 g; Activity (Mus musculus [25]): Non-toxic; Activity (Mus musculus [26]): Non-toxic |
| COc1cc2cc(c1Cl)N(C)C(=O)C[C@H](OC(=O)[C@H](C)N(C)C(C)=O)[C@]1(C)O[C@H]1[C@H](C)[C@@H]1C[C@@](OC)(NC(=O)O1)[C@H](OC)/C=C/C=C(\C)C2 | – | – | – | – | Active | – | – | – | – | – | – | – | Non-toxic | – | -2.3 | 101 | Non-toxic | 104 | -0.9 | 0.19 (≈ 0.269 nM) | Activity (Mus musculus [28]): -0.7 g; T/C (P388 [29]): 93%; Activity (Mus musculus [31]): -0.9 g; Activity (Mus musculus [30]): Non-toxic; T/C (P388 [32]): 139%; Activity (Paracentrotus lividus): 1 ×10⁻⁸ mol/L; Activity (Mus musculus [33]): Non-toxic |
